In ChEMBL document CHEMBL1154198, “Chemical genetics of Plasmodium falciparum” (Nature, 2010):

Assays:
[1] = ST_JUDE: Cytotoxicity using luciferase to measure ATP as an indicator of the viability of human foreskin fibroblast cells (BJ); type: toxicity, cell-based
[2] = system: Plasmodium falciparum; assay: ST_JUDE: Cytotoxicity against Plasmodium falciparum 3D7; type: functional, organism-based
Outline: (§1)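 Asexual P. falciparum grown in human erythrocytes, exposed to compounds for 72 h, and growth read as the DNA quantity in treated versus control cultures. Dose-response run at 12 concentrations from 10 μM to 5 nM.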

[3] = system: Toxoplasma gondii; assay: ST_JUDE: Growth inhibition of to Toxoplasma gondii, in human U-2OS cells, as measured by luciferase.; type: functional, organism-based; conditions: RH, U2OS
Outline: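 T. gondii parasites engineered to express luciferase; drug sensitivity read by luminescence.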

[4] = ST_JUDE: Cytotoxicity using luciferase to measure ATP as an indicator of the viability of human Burkitt''s lymphoma lymphoblast cells (Raji); type: toxicity, cell-based
[5] = system: Plasmodium falciparum; assay: ST_JUDE: Cytotoxicity against Plasmodium falciparum W2; type: functional, organism-based
[6] = ST_JUDE: Cytotoxicity using luciferase to measure ATP as an indicator of the viability of human epithelial hepatocellular carcinoma cells (HepG2); type: toxicity, cell-based
[7] = system: Leishmania major; assay: ST_JUDE: Cytotoxicity using Alamar Blue to measure viability of Leishmania major; type: functional, organism-based
Outline: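 L. major promastigotes; drug susceptibility read with Alamar Blue.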

[8] = ST_JUDE: Cytotoxicity using luciferase to measure ATP as an indicator of the viability of human epithelial embryonic kidney cells (HEK293); type: toxicity, cell-based
[9] = system: Plasmodium falciparum; assay: ST_JUDE: Plasmodium falciparum 3D7 EC50 (uM) as measured by SYBR green dye; type: functional, organism-based
[10] = system: Plasmodium falciparum; assay: ST_JUDE: Cytotoxicity against Plasmodium falciparum K1; type: functional, organism-based; outline: as §1
[11] = system: Plasmodium falciparum; assay: ST_JUDE: Cytotoxicity against Plasmodium falciparum D10 transfected with yeast DHOD; type: functional, organism-based
[12] = system: Plasmodium falciparum; assay: ST_JUDE: Plasmodium falciparum K1 EC50 (uM) as measured by SYBR green dye; type: functional, organism-based
[13] = system: Plasmodium falciparum; assay: ST_JUDE: Cytotoxicity against Plasmodium falciparum V1/S; type: functional, organism-based
[14] = system: Trypanosoma brucei; assay: ST_JUDE: Cytotoxicity using luciferase to measure ATP as an indicator of the viability of Trypanosoma brucei; type: functional, organism-based
[15] = system: Plasmodium falciparum; assay: ST_JUDE: Cytotoxicity against Plasmodium falciparum SB-A6; type: functional, organism-based
[16] = system: Plasmodium falciparum; assay: ST_JUDE: Cytotoxicity against Plasmodium falciparum Dd2; type: functional, organism-based

| Structure (SMILES) | EC50 [1] [µM] | EC50 [2] [µM] | EC50 [3] [µM] | EC50 [4] [µM] | EC50 [5] [µM] | EC50 [6] [µM] | EC50 [7] [µM] | EC50 [8] [µM] | EC50 [9] [µM] | EC50 [10] [µM] | EC50 [11] [µM] | EC50 [12] [µM] | EC50 [13] [µM] | EC50 [14] [µM] | EC50 [15] [µM] | EC50 [16] [µM] |
| --- | --- | --- | --- | --- | --- | --- | --- | --- | --- | --- | --- | --- | --- | --- | --- | --- |
| CCOc1ccc2nc3cc(N)ccc3c(N)c2c1 | 17.9 | 1.94 | > 17.9 | > 32.6 | 0.758 | > 32.6 | > 14 | > 32.6 | 1.12 | 1.73 | 2.39 | 0.582 | 2 | 7.47 | 2.38 | 0.294 |
| Fc1ccc(Nc2nc(NCc3ccco3)c3ccccc3n2)cc1 | 20.1 | 0.581 | 13.6 | 14.9 | 0.354 | 8.25 | 0.0029 | 20 | 0.673 | 1.12 | 1.2 | > 15 | 1.91 | 12.2 | 0.357 | 0.489 |
| CC(CNC(=O)c1cn(C2CCCCC2)cc(C(=O)NC(C)(C)C)c1=O)c1ccccc1 (configuration not stated) | > 52.8 | 0.321 | > 28.9 | > 52.8 | > 13.6 | > 52.8 | > 22.6 | > 52.8 | 0.0937 | 0.705 | 0.15 | 8.05 | > 13.6 | > 50.7 | 0.109 | 2.18 |
| CCCO/C(O)=C1\C(C)=NC2=C(C(=O)CC(c3ccc(OC)c(OC)c3)C2)C1c1ccc(F)cc1 (configuration not stated) | > 36.3 | 0.0964 | > 19.9 | > 36.3 | 0.0566 | > 36.3 | > 15.6 | > 36.3 | 0.0613 | 0.121 | 0.058 | 0.024 | 0.155 | 5.92 | 0.0603 | 0.0952 |
| Cc1c2[nH]c3ccccc3c2c2c([n+]1C)CC(C)(C)CC2 | > 55.5 | 3.19 | > 30.4 | > 55.5 | 0.154 | > 55.5 | 0.48 | > 55.5 | 0.896 | 3.52 | 1.35 | 1.4 | 3.33 | 13.6 | 1.04 | 0.921 |
| OC(CNC1CCCC1)Cn1c2ccccc2c2ccccc21 (configuration not stated) | 20.3 | 1.69 | > 22.2 | > 40.6 | 0.879 | 14.8 | > 17.4 | 31.5 | 1.08 | 0.62 | 2.69 | 0.163 | 0.813 | 3.41 | 3.17 | 0.889 |
| CC(C)(C)c1cc(/N=N/C(=O)c2ccncc2)cc(C(C)(C)C)c1O | > 28.4 | 0.602 | 2.3 | 0.682 | 1.11 | > 28.4 | > 12.2 | 0.971 | 0.545 | 0.48 | 0.478 | 0.496 | 0.508 | 1.01 | 0.463 | 1.01 |
